Measured values taken from ChEMBL document CHEMBL1122206, “Use of adenine nucleotide derivatives to assess the potential of exo-active-site-directed reagents as species- or isozyme-specific enzyme inactivators. 5. Interactions of adenosine 5'-triphosphate derivatives with rat pyruvate kinases, Escherichia coli thymidine kinase, and yeast and rat …” (1982).

Columns and labels:
[1] = molecular target: T1, Hexokinase-2 (Rattus norvegicus) (UniProt P27881); experiment: Substrate activity against Rat hexokinase II as 1:1 Mg complex at 5.0 mM
T1 sequence (whole entry): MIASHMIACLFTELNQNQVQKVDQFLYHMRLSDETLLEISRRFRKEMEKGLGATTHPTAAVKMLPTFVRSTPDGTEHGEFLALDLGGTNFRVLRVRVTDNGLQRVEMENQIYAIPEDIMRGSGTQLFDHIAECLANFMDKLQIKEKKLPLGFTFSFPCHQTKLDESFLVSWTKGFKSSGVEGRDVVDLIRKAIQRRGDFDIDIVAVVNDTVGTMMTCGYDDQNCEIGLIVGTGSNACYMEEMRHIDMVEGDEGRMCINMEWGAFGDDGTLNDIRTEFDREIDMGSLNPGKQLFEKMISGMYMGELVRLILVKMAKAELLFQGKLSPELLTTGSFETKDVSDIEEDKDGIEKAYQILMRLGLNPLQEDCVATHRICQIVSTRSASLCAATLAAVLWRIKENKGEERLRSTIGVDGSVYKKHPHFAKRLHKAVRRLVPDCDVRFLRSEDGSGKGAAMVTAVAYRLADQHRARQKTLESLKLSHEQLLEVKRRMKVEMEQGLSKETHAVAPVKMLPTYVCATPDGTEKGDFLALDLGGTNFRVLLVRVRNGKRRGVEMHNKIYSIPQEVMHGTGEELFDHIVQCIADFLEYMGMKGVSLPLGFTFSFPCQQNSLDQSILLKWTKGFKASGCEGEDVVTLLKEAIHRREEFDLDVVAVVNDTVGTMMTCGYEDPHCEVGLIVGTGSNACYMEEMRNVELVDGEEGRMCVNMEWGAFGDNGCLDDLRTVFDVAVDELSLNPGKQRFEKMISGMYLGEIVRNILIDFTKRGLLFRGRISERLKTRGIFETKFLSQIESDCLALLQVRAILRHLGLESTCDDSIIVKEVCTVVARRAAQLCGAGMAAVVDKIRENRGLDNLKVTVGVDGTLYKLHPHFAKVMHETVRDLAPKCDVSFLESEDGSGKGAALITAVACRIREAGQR
Summary of the method: (§1)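 Hexokinase activity read at 22 °C as A340 change, coupled to glucose-6-phosphate dehydrogenase, in 0.05 M Tris-HCl pH 7.6 with 6.6 mM MgCl2, 10 mM α-D-glucose and 0.93 mM NADP. Donor was 5.0 mM MgATP derivative (1:1 Mg complex) in place of ATP. Yeast HK was isoelectric-focused. Rat HK I and III came from electrofocused liver extract, HK II from dialysed muscle extract.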

[2] = molecular target: T2, Hexokinase-3 (Rattus norvegicus) (UniProt P27926); experiment: Substrate activity for rat hexokinase III as 1:1 Mg complex at 5.0 mM; summary of the method: as §1
T2 sequence (whole entry): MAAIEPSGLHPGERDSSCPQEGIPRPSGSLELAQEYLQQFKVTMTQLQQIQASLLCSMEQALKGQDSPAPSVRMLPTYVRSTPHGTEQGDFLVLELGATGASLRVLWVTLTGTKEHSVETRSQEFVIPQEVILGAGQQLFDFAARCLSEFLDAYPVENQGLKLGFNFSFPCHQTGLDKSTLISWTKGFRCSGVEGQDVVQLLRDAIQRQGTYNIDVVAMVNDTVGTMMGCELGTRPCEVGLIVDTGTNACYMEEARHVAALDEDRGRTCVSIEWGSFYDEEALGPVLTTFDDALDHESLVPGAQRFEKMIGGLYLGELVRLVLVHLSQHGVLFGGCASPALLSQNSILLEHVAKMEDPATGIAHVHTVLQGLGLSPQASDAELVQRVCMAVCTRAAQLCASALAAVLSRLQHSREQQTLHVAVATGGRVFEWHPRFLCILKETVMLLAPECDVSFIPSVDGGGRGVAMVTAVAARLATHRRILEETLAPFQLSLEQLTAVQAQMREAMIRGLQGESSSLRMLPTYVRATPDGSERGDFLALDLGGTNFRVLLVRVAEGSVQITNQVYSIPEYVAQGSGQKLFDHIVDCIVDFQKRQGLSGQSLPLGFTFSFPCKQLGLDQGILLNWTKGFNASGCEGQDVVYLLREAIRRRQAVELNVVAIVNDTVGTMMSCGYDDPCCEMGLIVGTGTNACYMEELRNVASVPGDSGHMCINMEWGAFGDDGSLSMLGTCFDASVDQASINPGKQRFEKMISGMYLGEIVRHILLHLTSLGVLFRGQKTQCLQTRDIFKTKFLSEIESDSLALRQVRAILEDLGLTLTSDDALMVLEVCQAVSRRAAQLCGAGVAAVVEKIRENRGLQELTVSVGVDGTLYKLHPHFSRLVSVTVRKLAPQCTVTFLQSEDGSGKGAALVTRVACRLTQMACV

[3] = Substrate concentration for half maximal velocity was reported for yeast hexokinase
Summary of the method: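 Coupled glucose-6-phosphate dehydrogenase/NADP assay: A340 rate at 22 °C in 0.05 M Tris-HCl pH 7.6 with 6.6 mM MgCl2, 10 mM α-D-glucose and 0.93 mM NADP, nucleotide varied. KM was taken from linear double-reciprocal plots. Rat HK I and III came from electrofocused, dialysed liver extract, HK II from dialysed muscle extract, and yeast HK was isoelectric-focused.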

[4] = molecular target: Thymidine kinase (Escherichia coli) (UniProt P23331); experiment: Compound was tested for the loss of thymidine kinase activity from Escherichia coli after 6 hr at 0 degrees C at 10 mM
Chain of Thymidine kinase (Escherichia coli) (P23331 whole entry, looked up): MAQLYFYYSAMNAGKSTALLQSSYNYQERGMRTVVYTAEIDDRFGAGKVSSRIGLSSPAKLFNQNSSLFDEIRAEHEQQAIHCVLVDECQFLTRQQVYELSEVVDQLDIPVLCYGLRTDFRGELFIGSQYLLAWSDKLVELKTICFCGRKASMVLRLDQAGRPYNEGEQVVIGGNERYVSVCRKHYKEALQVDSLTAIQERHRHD

Nc1ncnc2c1ncn2[C@@H]1O[C@H](COP(=O)(O)OP(=O)(O)OP(=O)(O)O)[C@@H](O)[C@H]1O
Relative velocity [1]: 1
Relative velocity [2]: 1
Km [3]: 130 µM
inhibition [4]: 0%
